22 molecules from ChEMBL document CHEMBL1133094 (J Med Chem, 2000) can be followed below.

One experiment deals with D(2) dopamine receptor (Rattus norvegicus, UniProt P61169). Kind of experiment: Binding Affinity was determined against Dopamine receptor D2 in rat striatal membranes using [3H]- spiperone radioligand. In kind it is cell membranes, Striatum, Membrane.
In the next experiment the target is D(1A) dopamine receptor (Rattus norvegicus, UniProt P18901). Kind of experiment: Binding Affinity was determined against Dopamine receptor D1 in rat striatal membranes using [3H]- SCH 23390 radioligand. The class given is cell membranes, Striatum, Membrane. Summed up: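 Competition binding with rat striatal membranes as tissue source, reported as pKi. The labelled site is the D1-like family (D1 and D5 subtypes), not D1 alone. All compounds were tested as racemates.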
Sequence of D(1A) dopamine receptor (P18901 whole entry): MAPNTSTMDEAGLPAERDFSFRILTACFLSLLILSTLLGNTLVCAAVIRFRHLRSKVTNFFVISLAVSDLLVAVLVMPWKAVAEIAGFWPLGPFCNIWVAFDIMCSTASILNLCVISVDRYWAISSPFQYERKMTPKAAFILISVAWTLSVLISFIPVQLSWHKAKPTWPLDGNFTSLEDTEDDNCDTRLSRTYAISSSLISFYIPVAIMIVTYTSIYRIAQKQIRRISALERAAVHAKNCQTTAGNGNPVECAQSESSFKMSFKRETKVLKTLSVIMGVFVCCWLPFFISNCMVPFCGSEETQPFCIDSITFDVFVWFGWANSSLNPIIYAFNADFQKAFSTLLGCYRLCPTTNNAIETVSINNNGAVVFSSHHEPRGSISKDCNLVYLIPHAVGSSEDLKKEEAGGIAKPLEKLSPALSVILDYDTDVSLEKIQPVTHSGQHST

pKi: −log10 of the molar value.

Sequence of D(2) dopamine receptor (P61169 whole entry): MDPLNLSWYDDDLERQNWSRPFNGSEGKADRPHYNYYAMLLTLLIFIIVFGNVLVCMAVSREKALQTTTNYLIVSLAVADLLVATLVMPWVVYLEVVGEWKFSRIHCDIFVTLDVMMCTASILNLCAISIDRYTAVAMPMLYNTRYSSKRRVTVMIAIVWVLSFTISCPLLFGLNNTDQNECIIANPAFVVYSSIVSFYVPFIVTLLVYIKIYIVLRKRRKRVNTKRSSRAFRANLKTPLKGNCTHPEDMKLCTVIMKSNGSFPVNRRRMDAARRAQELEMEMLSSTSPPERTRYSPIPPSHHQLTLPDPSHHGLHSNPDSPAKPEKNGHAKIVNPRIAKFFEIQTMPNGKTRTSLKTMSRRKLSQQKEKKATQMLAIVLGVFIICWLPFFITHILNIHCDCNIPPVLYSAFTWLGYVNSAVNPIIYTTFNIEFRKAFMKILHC

Turning to `CCCN1CCc2c(Br)ccc(O)c2C1Cc1cc(OC)ccc1Br` (centres undefined), the pKi (commonly −log10 of the Ki, conventionally taken in molar units) on D(2) dopamine receptor was less than 5.00; at D(1A) dopamine receptor, 5.13.
The matching figures for `COc1ccc(Br)c(CC2c3c(O)ccc(Br)c3CCN2C)c1` (centres undefined): less than 5.00 and 6.41.
On to `CCN1CCc2cccc3c2C1Cc1cc(O)ccc1O3` (centres undefined), for which the negative logarithm of the Ki (pKi) on D(2) dopamine receptor is less than 5.00; at D(1A) dopamine receptor, 5.17.
`COc1cc2c3c(c1)Oc1ccccc1CC3N(C)CC2` (centres undefined): the figures for the pKi at D(2) dopamine receptor and on D(1A) dopamine receptor were 5.03 and 5.37, respectively.
Take `CCN1CCc2cc(OC)cc3c2C1Cc1ccccc1O3` (centres undefined): the pKi is 5.07 at D(2) dopamine receptor and less than 5.00 on D(1A) dopamine receptor.
The matching figures for `CCCN1CCc2cc(O)cc3c2C1Cc1ccccc1O3` (centres undefined): less than 5.00 and less than 5.00.
On to `CN1CCc2cc(O)cc3c2C1Cc1ccccc1O3` (centres undefined), for which the negative-log Ki (pKi) at D(2) dopamine receptor is 6.56; at D(1A) dopamine receptor, 5.54.
For the molecule `CCN1CCc2c(Br)ccc(O)c2C1Cc1cc(OC)ccc1Br` (centres undefined), the results for the pKi on D(2) dopamine receptor and on D(1A) dopamine receptor were less than 5.00 and 5.81, respectively.
The like results for `CN1CCc2cccc3c2C1Cc1cc(O)ccc1O3` (centres undefined) were, in that order, 6.14 and 5.32.
The matching figures for `COc1ccc2c(c1)CC1c3c(ccc(Br)c3CCN1C)O2` (centres undefined): 6.07 and 5.12.
Regarding `COc1ccc2c(c1)CC1c3c(cccc3O2)CCN1C` (centres undefined), the pKi on D(2) dopamine receptor was 5.91; on D(1A) dopamine receptor, 5.28.
In the case of `COc1cc(Br)c2c(c1)CCN(C)C2Cc1ccccc1O` (centres undefined), the negative logarithm of the Ki (pKi) on D(2) dopamine receptor is 5.15; on D(1A) dopamine receptor, 4.93.
As to `CCCN1CCc2cccc3c2C1Cc1cc(O)ccc1O3` (centres undefined), the pKi on D(2) dopamine receptor and on D(1A) dopamine receptor was less than 5.00 in each case.
As for `CCCN1CCc2cc(OC)cc3c2C1Cc1ccccc1O3` (centres undefined), the negative-log Ki (pKi) on D(2) dopamine receptor is 5.46; on D(1A) dopamine receptor, less than 5.00.
As for `CCN1CCc2cc(OC)cc(Br)c2C1Cc1ccccc1O` (centres undefined), the figures for the pKi on D(2) dopamine receptor and at D(1A) dopamine receptor were 5.51 and 5.52, respectively.
With `CCN1CCc2cccc3c2C1Cc1cc(OC)ccc1O3` (centres undefined), the figures for the negative logarithm of the Ki (pKi) on D(2) dopamine receptor and on D(1A) dopamine receptor were 5.73 and less than 5.00, respectively.
The like results for `CCCN1CCc2c(Br)ccc3c2C1Cc1cc(OC)ccc1O3` (centres undefined) were, in that order, less than 5.00 and 5.61.
The matching figures for `CCCN1CCc2cccc3c2C1Cc1cc(OC)ccc1O3` (centres undefined): less than 5.00 and 5.41.
The matching figures for `COc1cc(Br)cc2c1C(Cc1ccccc1O)N(C)CC2` (centres undefined): 5.74 and 5.77.
Take `CCN1CCc2cc(Br)cc(OC)c2C1Cc1ccccc1O` (centres undefined): the negative-log Ki (pKi) on D(2) dopamine receptor is 5.66; on D(1A) dopamine receptor it was 5.25.
For the molecule `CCN1CCc2c(Br)ccc3c2C1Cc1cc(OC)ccc1O3` (centres undefined), the pKi was less than 5.00 at D(2) dopamine receptor and 5.46 on D(1A) dopamine receptor.
As to `CCN1CCc2cc(O)cc3c2C1Cc1ccccc1O3` (centres undefined), the pKi was 5.19 on D(2) dopamine receptor and 5.46 at D(1A) dopamine receptor.
